Experimental data as given in ChEMBL document CHEMBL1817572, “New, potent, selective, and short-acting peptidic V1a receptor agonists” (J Med Chem, 2011).
pEC50: −log10 of the molar value. Bridge positions count the residues as written; N and C are the ends. Square brackets hold non-standard residues; d marks the D form. Peptide text beside a SMILES is read from it. Orn(iPr) = CC(C)NCCC[C@H](N)C(=O)O; Cha = N[C@@H](CC1CCCCC1)C(=O)O

Legend:
[1] = target: Vasopressin V1a/V2 (Homo sapiens) (UniProt P30518+P37288); assay: Selectivity ratio of EC50 for human vasopressin V2 receptor to EC50 for human vasopressin V1a receptor
[2] = target: Vasopressin V1a receptor (Homo sapiens, UniProt P37288); assay: Agonist activity at recombinant human vasopressin V1a receptor expressed in HEK293 cells by luciferase reporter gene assay; assay type: functional, cell-based; details: read-out: EC50
[3] = target: T1, Vasopressin V1b receptor (Homo sapiens, UniProt P47901); assay: Agonist activity at recombinant human vasopressin V1b receptor expressed in Flp-In-293 cells by luciferase reporter gene assay; assay type: functional, cell-based; details: read-out: EC50
T1 sequence (P47901 whole entry): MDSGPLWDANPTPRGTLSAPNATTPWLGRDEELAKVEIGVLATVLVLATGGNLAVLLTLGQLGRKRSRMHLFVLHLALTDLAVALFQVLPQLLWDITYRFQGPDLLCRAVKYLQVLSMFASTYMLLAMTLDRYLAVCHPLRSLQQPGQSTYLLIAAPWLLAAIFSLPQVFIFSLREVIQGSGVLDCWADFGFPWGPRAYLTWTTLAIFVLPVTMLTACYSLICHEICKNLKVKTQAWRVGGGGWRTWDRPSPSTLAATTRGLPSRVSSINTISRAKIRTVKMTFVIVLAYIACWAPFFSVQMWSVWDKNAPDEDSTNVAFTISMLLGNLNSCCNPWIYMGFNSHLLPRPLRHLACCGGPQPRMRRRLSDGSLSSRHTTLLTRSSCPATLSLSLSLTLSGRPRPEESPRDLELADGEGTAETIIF
In short: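 Reporter gene assays in HEK293 cells transiently cotransfected with V1a (human or rat) or human V2 receptor vector plus NFAT-luciferase (V1a) or CRE-luciferase (V2) reporter; V1b in Flp-In-293 stably expressing receptor, OT in CHO-K1 stably expressing receptor, both transiently transfected with NFAT-luciferase. Two days post-transfection, peptides added for 5 h at 37 °C, lysis with luciferin, luminescence read.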

[4] = target: Vasopressin V2 receptor (Homo sapiens, UniProt P30518); assay: Agonist activity at recombinant human vasopressin V2 receptor expressed in HEK293 cells by luciferase reporter gene assay; assay type: functional, cell-based; details: read-out: EC50
[5] = target: T2, Oxytocin receptor (Homo sapiens, UniProt P30559); assay: Agonist activity at human OT receptor expressed in CHO-K1 cells by luciferase reporter gene assay; assay type: functional, cell-based
T2 sequence (P30559 whole entry): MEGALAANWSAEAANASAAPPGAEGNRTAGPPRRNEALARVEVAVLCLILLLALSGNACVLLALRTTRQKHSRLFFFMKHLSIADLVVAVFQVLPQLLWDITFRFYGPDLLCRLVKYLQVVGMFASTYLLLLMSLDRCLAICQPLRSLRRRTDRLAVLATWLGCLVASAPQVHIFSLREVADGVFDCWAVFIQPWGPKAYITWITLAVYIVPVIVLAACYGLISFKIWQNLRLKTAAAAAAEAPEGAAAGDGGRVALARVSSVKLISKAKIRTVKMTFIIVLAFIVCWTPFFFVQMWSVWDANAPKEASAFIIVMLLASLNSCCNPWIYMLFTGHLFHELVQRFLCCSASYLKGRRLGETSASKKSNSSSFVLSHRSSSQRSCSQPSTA

[6] = organism: Homo sapiens; assay: Selectivity ratio of EC50 for human vasopressin V1b receptor to EC50 for human vasopressin V1a receptor
[7] = organism: Homo sapiens; assay: Selectivity ratio of EC50 for human oxytocin receptor to EC50 for human vasopressin V1a receptor
[8] = target: Vasopressin V1a receptor (Rattus norvegicus, UniProt P30560); assay: Agonist activity at recombinant rat vasopressin V1a receptor expressed in HEK293 cells by luciferase reporter gene assay; assay type: functional, cell-based; details: read-out: EC50
[9] = system: Rattus norvegicus; assay: Vasoconstriction in Wistar rat assessed as assessed as decay in vasopressive duration of action at 60 nmol/kg, iv bolus measured over 10 sec interval; assay type: functional
In short: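 Fasted male Wistar rats (206–340 g) under isoflurane, then thiobutabarbital 150 mg/kg ip, ventilated, 37–38 °C, with carotid pressure and jugular dosing. Dibenamine 1.8 mg/rat iv pretreatment. Sequence: iv boluses (0.5 mL/kg) of heparinized vehicle, then two reference doses of 0.1 nmol/kg, then two test doses; one matches the reference diastolic pressure rise. Relative duration = reference decay rate / test decay rate; mean ± SEM.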

Chain of Vasopressin V2 receptor (P30518 whole entry): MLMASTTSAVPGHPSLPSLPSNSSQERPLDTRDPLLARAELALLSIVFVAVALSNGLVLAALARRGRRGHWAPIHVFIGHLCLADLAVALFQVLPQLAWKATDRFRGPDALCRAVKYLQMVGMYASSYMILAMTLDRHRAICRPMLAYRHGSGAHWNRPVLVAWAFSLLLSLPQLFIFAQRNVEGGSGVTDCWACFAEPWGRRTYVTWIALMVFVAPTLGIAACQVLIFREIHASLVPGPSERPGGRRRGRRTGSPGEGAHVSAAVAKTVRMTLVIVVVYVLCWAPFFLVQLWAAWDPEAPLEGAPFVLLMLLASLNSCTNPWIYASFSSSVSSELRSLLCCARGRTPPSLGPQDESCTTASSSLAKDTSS
Chain of Vasopressin V1a/V2 (Homo sapiens) (P30518 whole entry, looked up): as the sequence (P30518 whole entry) above
Chain of Vasopressin V1a/V2 (Homo sapiens) (P37288 whole entry, looked up): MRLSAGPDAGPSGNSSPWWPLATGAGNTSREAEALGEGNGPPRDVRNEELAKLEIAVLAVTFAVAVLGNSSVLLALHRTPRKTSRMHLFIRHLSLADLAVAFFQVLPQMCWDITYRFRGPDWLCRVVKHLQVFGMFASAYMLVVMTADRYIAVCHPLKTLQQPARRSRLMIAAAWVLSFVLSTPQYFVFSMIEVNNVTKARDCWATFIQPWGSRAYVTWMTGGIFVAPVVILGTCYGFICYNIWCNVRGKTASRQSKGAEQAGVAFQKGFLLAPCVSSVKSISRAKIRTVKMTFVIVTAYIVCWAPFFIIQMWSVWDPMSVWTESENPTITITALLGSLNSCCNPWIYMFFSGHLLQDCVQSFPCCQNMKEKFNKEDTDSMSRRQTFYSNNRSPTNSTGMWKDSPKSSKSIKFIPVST
Chain of Vasopressin V1a receptor (Rattus norvegicus, UniProt P30560) (P30560 whole entry): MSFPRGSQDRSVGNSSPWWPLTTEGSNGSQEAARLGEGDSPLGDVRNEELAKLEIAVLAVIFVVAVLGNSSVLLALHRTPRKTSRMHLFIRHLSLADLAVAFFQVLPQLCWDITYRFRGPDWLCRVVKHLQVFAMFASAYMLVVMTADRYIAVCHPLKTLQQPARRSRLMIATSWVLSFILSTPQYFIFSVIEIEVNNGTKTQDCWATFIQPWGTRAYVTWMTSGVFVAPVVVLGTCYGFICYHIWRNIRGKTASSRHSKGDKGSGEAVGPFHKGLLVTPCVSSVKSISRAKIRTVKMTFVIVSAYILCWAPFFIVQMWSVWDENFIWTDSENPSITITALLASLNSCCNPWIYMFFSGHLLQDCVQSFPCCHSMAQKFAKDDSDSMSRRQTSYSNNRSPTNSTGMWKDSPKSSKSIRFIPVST
Chain of Vasopressin V1a receptor (Homo sapiens, UniProt P37288) (P37288 whole entry): as the sequence (P37288 whole entry, looked up) above

- Ratio EC50 [1]: 690
- pEC50 [2]: 8.85
- pEC50 [3]: 6.96
- pEC50 [4]: 6.01
- pEC50 ([5]; cho-k1, read-out: EC50): < 5.00
- EC50 ([5]; read-out: pEC50 (converted)): > 10000 nM
- Ratio EC50 [6]: 78
- Ratio EC50 [7]: > 7100
- pEC50 [8]: 7.24
SMILES: CC[C@H](C)[C@@H]1NC(=O)[C@H](CC2CCCCC2)NC(=O)[C@@H](N)CSSC[C@@H](C(=O)N2CCC[C@H]2C(=O)N[C@@H](CCCNC(C)C)C(=O)NCC(N)=O)NC(=O)[C@H](CC(N)=O)NC(=O)[C@H](CC(N)=O)NC1=O (H-C[Cha]INNCP[Orn(iPr)]G-NH2; disulfide 1-6)
- Time [9]: 4.1 unitless ratio
